17 compounds from ChEMBL document CHEMBL1129452, “Phenethylthiazolylthiourea (PETT) compounds as a new class of HIV-1 reverse transcriptase inhibitors. 2. Synthesis and further structure-activity relationship studies of PETT analogs” (J Med Chem, 1996) can be followed below.

For experiment [1], the target named is T1, Human immunodeficiency virus type 1 reverse transcriptase (Human immunodeficiency virus 1, UniProt Q72547). In words: Tested for the inhibition of mutant type (Ile100) HIV-1 (IIIB) RT.
Experiment [2] addresses T1, Human immunodeficiency virus type 1 reverse transcriptase. The experiment can be described thus: Tested for the inhibition of wild type HIV-1 (IIIB) RT.
For experiment [3] the target is unchanged. In words: Tested for the inhibition of mutant type (Cys181) HIV-1 (IIIB) RT.
The test system of experiment [4] is MT4. The experiment can be described thus: Inhibition of mutant type (Ile100) HIV-1 (IIIB) replication in MT-4 cells. The settings on record: Homo sapiens, read-out: ED50 (the source's name). Format: functional. In short, it runs like this:
(§1)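 MT-4 cells (human T cell line) in RPMI 1640 with 10% fetal calf serum, penicillin and streptomycin, seeded at 2 × 10⁴ cells/well. Infected with 10-20 TCID₅₀ of mutant HIV-1 IIIB per well, with the compound added at different concentrations. Incubated at 37 °C in CO₂. Cell viability read by XTT dye at day 5 or 6. Activity taken as the reduction in viral cytopathic effect, given as ED₅₀. Mutants were raised by passage in stepwise increasing concentrations of non-nucleoside RT inhibitors.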

Experiment [5] has as its system MT4. The experiment can be described thus: Inhibition of mutant type (Cys181) HIV-1 (IIIB) replication in MT-4 cells. The note with it: Homo sapiens, read-out: ED50 (the source's name). Format: functional. An outline of the steps: as §1
The subject of experiment [6] is MT4. In words: Tested for the inhibition of wild type HIV-1 (IIIB) replication in MT-4 cells. It is filed as functional. The note with it: Homo sapiens, read-out: ED50 (the source's name). An outline of the steps: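 MT-4 human T cells in RPMI 1640 with 10% fetal calf serum, penicillin and streptomycin, seeded at 2 × 10⁴ cells/well and infected with 10-20 TCID₅₀ HIV-1 IIIB per well. Compounds were added over a concentration range and cultures kept at 37 °C in CO₂. Viability was read by XTT at day 5 or 6, and activity was taken as reduction of viral cytopathic effect.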

Experiment [7] concerns MT4. The experiment can be described thus: Inhibition of HIV-1(IIIB) variants (Ile100/Asn103) in HIV-1 MT-4 cells. The note with it: Homo sapiens, read-out: ED50 (the source's name). It is filed as functional. An outline of the steps: as §1
Experiment [8] has as its system MT4. In words: Inhibition of HIV-1(IIIB) variants (Ile100/Cys181) in HIV-1 MT-4 cells. It is filed as functional. The settings on record: Homo sapiens, read-out: ED50 (the source's name). In short, it runs like this:
as §1

The test system of experiment [9] is MT4. The experiment can be described thus: Inhibition of HIV-1(IIIB) variants (Ile100/Cys181 in HIV-1 MT-4 cells. Format: functional. The settings on record: Homo sapiens, read-out: ED50 (the source's name). An outline of the steps: as §1
In experiment [10] the test system is MT4. The experiment can be described thus: Inhibition of HIV-1(IIIB) variants (Ile100/Cys 181) in HIV-1 MT-4 cells. It is filed as functional. The settings on record: Homo sapiens, read-out: ED50 (the source's name). In short, it runs like this:
as §1

As a reminder, the IC50 is the concentration that gives 50% inhibition.

The structures appear in SMILES notation.

Turning to `Fc1cc(F)c(CCNC(=S)Nc2ccc(Cl)cn2)c(F)c1`, the IC50 in experiment [1] stood at 810 nM; in [2] it was 2 nM; in experiment [3], 290 nM. Also, the EC50 with MT4 [4] was 2000 nM; in the experiment on MT4 [5], 1500 nM; in the experiment with MT4 [6] it was 10 nM.

As to `COc1ccc(F)c(CC/N=C(\S)Nc2ccc(Br)cn2)c1C#N`, the EC50 in the experiment on MT4 [7] was above 10000 nM; in the experiment on MT4 [8], above 10000 nM; in the experiment with MT4 [4] it was 250 nM; with MT4 [5], 40 nM; in the experiment with MT4 [6] it was 3 nM. Besides, the IC50 is 50 nM in [1], 1 nM in experiment [2] and 50 nM in experiment [3].

Regarding `Fc1ccoc1CC/N=C(\S)Nc1ccc(Cl)cn1`, the EC50 in the experiment on MT4 [7] was above 10000 nM; in the experiment with MT4 [8], above 10000 nM; in the experiment with MT4 [4], 100 nM; in the experiment on MT4 [5] it was 80 nM; in the experiment on MT4 [6], 7 nM. The concentration for half-maximal inhibition (IC50) was 230 nM in [1], 4 nM in experiment [2] and 140 nM in experiment [3].

Consider `O=C1c2ccccc2C(=O)N1CCNC(=S)Nc1ccc(Cl)cn1`, for which the EC50 in the experiment with MT4 [7] is above 10000 nM; with MT4 [4], 200 nM; in the experiment with MT4 [5], 40 nM; in the experiment with MT4 [6] it was 5 nM; with MT4 [9], 15000 nM. In addition, the IC50 came to 280 nM in experiment [1], 1 nM in experiment [2] and 130 nM in [3].

Turning to `CN(C)c1ccc(CC/N=C(\S)Nc2ccc(Br)cn2)c(F)c1C#N`, the EC50 in the experiment on MT4 [7] came to 5500 nM; in the experiment with MT4 [4], 150 nM; in the experiment on MT4 [5], 20 nM; in the experiment on MT4 [6], 13 nM; in the experiment with MT4 [9], 7500 nM. The IC50 turned out to be 210 nM in experiment [1], 8 nM in experiment [2] and 110 nM in experiment [3].

Regarding `CCOc1ccc(F)c(CCNC(=S)Nc2ccc(Br)cn2)c1F`, the EC50 was above 10000 nM with MT4 [7]; 1200 nM in the experiment with MT4 [8]; 100 nM in the experiment on MT4 [4]; 6 nM in the experiment with MT4 [5]; 6 nM in the experiment with MT4 [6]. Besides, the figures for the IC50 in experiment [1], in experiment [2] and in [3] were 170 nM, 4 nM and 20 nM, respectively.

In the case of `CCOc1ccc(F)c(CCNC(=S)Nc2ccc(I)cn2)c1Cl`, the values for the IC50 in experiment [1], in experiment [2] and in [3] were 420 nM, 8 nM and 130 nM, respectively. The values for the EC50 in the experiment with MT4 [4], with MT4 [5] and with MT4 [6] were 3000 nM, 200 nM and 15 nM, respectively.

With `COc1ccc(OC)c(CCNC(=S)Nc2ccc(Cl)cn2)c1F`, the EC50 with MT4 [7] is 1000 nM; in the experiment on MT4 [8], 1000 nM; in the experiment with MT4 [4] it was 9 nM; in the experiment with MT4 [5], 3 nM; in the experiment with MT4 [6], 2 nM. In addition, the IC50 in experiment [1] was determined as 80 nM; in experiment [2], 1 nM; in experiment [3] it was 54 nM.

Turning to `CCOc1cccc(F)c1CCNC(=S)Nc1ccc(Br)cn1`, the EC50 turned out to be 1600 nM in the experiment on MT4 [7]; 1000 nM with MT4 [8]; 90 nM in the experiment on MT4 [4]; 7 nM with MT4 [5]; 13 nM in the experiment with MT4 [6]. Moreover, the values for the IC50 in experiment [1] and in experiment [3] were 50 nM and 25 nM, respectively.

Turning to `N#Cc1ccc(F)c(CC/N=C(\S)Nc2ccc(Cl)cn2)c1F`, the EC50 was above 10000 nM in the experiment on MT4 [7]; 800 nM in the experiment with MT4 [4]; 50 nM in the experiment on MT4 [5]; above 10000 nM with MT4 [10]; 6 nM in the experiment with MT4 [6]. Further, the IC50 was 400 nM in experiment [1], 9 nM in experiment [2] and 90 nM in experiment [3].

Consider `COc1ccc(F)c(F)c1CCNC(=S)Nc1ccc(Br)cn1`, for which the EC50 in the experiment on MT4 [7] was above 10000 nM; with MT4 [4] it was 600 nM; in the experiment on MT4 [5], 40 nM; in the experiment with MT4 [6] it was 7 nM; with MT4 [9], above 10000 nM. Moreover, the concentration for half-maximal inhibition (IC50) in [1] came out at 50 nM; in [2] it was 3 nM; in experiment [3] it was 4 nM.

On to `CCOc1ccc(OC)c(CCNC(=S)Nc2ccc(Cl)cn2)c1F`, for which the EC50 in the experiment with MT4 [7] was above 10000 nM; in the experiment on MT4 [8], above 10000 nM; in the experiment on MT4 [4], 90 nM; in the experiment on MT4 [5] it was 9 nM; in the experiment with MT4 [6], 5 nM. Moreover, the IC50 in [1] turned out to be 160 nM; in experiment [2] it was 5 nM; in experiment [3] it was 34 nM.

For the compound `CCOc1ccc(F)c(F)c1CCNC(=S)Nc1ccc(Br)cn1`, the EC50 with MT4 [7] is above 10000 nM; with MT4 [8], above 10000 nM; in the experiment with MT4 [4], 1500 nM; in the experiment with MT4 [5], 200 nM; in the experiment with MT4 [6] it was 7 nM. The IC50 in [1] was determined as 20 nM; in experiment [2] it was 5 nM; in experiment [3], 10 nM.

As for `CCOc1ccc(Cl)c(CC/N=C(\S)Nc2ccc(Br)cn2)c1F`, the EC50 in the experiment with MT4 [7] was above 10000 nM; with MT4 [8], above 10000 nM; in the experiment on MT4 [4], 900 nM; in the experiment with MT4 [5], 50 nM; in the experiment with MT4 [6], 18 nM. Moreover, the IC50 in experiment [1] amounted to 90 nM; in experiment [2] it was 2 nM; in experiment [3] it was 9 nM.

For `CCOc1ccc(F)c(CC/N=C(\S)Nc2ccc(Br)cn2)c1C#N`, the EC50 is above 10000 nM in the experiment with MT4 [7]; 3000 nM in the experiment with MT4 [8]; 40 nM in the experiment on MT4 [4]; 5 nM in the experiment with MT4 [5]; 4 nM in the experiment with MT4 [6]. The values for the IC50 in experiment [1], in [2] and in experiment [3] were 140 nM, 2 nM and 210 nM, respectively.

For `Cc1ccnc2c1NC(=O)c1cccnc1N2C1CC1` [NEVIRAPINE], the EC50 in the experiment with MT4 [7] is 8000 nM; in the experiment with MT4 [8], above 10000 nM; with MT4 [4], 620 nM; with MT4 [5] it was 22000 nM; with MT4 [6], 150 nM.

As to `CCOc1ccc(F)c(CCNC(=S)Nc2ccc(Br)cn2)c1Cl` [THIOUREA, N-(5-BROMO-2-PYRIDINYL)-N'-(2-(2-CHLORO-3-ETHOXY-6-FLUOROPHENYL)ETHYL)-], the results for the IC50 in experiment [1], in [2] and in experiment [3] were 190 nM, 12 nM and 50 nM, respectively. Also, the EC50 in the experiment with MT4 [4] worked out at 400 nM; in the experiment on MT4 [5] it was 30 nM; with MT4 [6], 7 nM.
